# Compounds with a hit are over-represented: about 2.7% of the library has one in this group of screens.
# E-sel inducer: E-selectin induction on HUVECs. P16581. HUVEC E-selectin immunofluorescence imaging; normalized: neutral wells 0, TNF-alpha wells 100. activation, % at 7.58 µM. hit rate 0.37% among 260,000. AID 686992;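 active = mean E-selectin-positive cell signal at least 10% of the positive control, reached in at least 60% of replicates, without over 20% cell loss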
#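 Read-out basis: % PE-positive cells; Test system: HUVEC primary endothelial cells; Technique: immunofluorescence imaging; Dosing: single-point compound dose.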
# CFTR F508del cor: correctors of CFTR F508del function in bronchial epithelial cells. CFBE cells, YFP halide quenching; stimulated with forskolin plus potentiator P3; % fluorescence drop versus neutral controls. activity (quench increase), % at 7.58 µM. hit rate 0.36% among 350,000. AID 720511;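 active = mean added fluorescence quench of at least 8% versus neutral control, with both replicates also reaching 8%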;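 also: cells transiently co-express mutant CFTR-F508del with the halide-sensitive YFP; corrector assay measuring rescue of mutant channel to the surface after 24 h compound exposure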
# S100A4 inh HTS: S100A4-myosin IIA interaction inhibition. P26447. S100A4/TAMRA-MyoIIA peptide fluorescence polarization. inhibition, % at 10.7 µM. hit rate 0.14% among 360,000. AID 652163;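 active = mean inhibition of at least 70% across replicates, with every replicate also reaching that level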
# Target sequence (P26447 whole entry, looked up): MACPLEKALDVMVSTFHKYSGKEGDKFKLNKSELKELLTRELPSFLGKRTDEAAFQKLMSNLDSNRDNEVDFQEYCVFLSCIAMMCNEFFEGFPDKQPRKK
#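 Material: S100A4 monomer protein | Medium: HEPES pH 7.2 with CaCl2, KCl, NaCl, DTT, Triton | Reagent: Labelled myosin peptide probe, 5 nM | Doses: One dose per compound | Times: 5 min incubation before reading | Benchmarks: Neutral control DMSO, positive control TFP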
# FGF22 binding: binders of recombinant human FGF22 by thermal shift; activity (Tm shift, normalised), % at 9.99 µM; hit rate 1.5% among 340,000; Q9HCT0; SYPRO orange fluorescence; percent of sucrose octasulfate shift, DMSO zero;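 active = mean Tm shift, scaled 0 neutral to 100 positive control, at about 1.3% or above, every replicate too, limit read from the data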
# Target sequence (Q9HCT0 whole entry, looked up): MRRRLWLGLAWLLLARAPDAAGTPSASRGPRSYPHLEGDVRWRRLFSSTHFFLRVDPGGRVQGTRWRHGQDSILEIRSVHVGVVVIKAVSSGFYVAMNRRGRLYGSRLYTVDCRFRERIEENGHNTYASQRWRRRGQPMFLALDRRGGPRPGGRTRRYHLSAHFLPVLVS
# HIV Env fusion: inhibitors of HIV Env-mediated cell fusion | inhibition, % at 12.3 µM | hit rate 1.1% among 360,000 | HeLa-JRFL Env/CEM21 cell fusion, luciferase;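 active = mean replicate inhibition score of at least 50 and every replicate individually at or above 50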
# A number is an active result; – = inactive; · = no result shown; ! = not confirmed by another sample; [ ] = another dose, or the depositor's remark.
SMILES,E-sel inducer,CFTR F508del cor,S100A4 inh HTS,FGF22 binding,HIV Env fusion
Cc1ccc(NC(=O)N2CCCC2C(=O)NCC2CCCO2)cc1 (configuration not stated),·,–,–,43,–
C[C@H]1CN([C@@H](C)CO)C(=O)Cc2cc(NC(=O)CCN3CCOCC3)ccc2O[C@H]1CN(C)S(C)(=O)=O,–,–,–,–,–
Nc1[nH]c(C(=O)c2ccccc2)c(-c2ccccc2[N+](=O)[O-])c1C(=O)NCCc1c[nH]c2ccccc12,–,–,–,–,–
O=C(C[C@@H]1CC[C@H]2[C@@H](COC[C@H](O)CN2C(=O)Nc2cccc(Cl)c2)O1)NCC1CCCCC1,–,–,–,–,·
COc1ccc(S(=O)(=O)N(C)C[C@H]2Oc3ccc(NC(=O)CCCN(C)C)cc3C(=O)N([C@@H](C)CO)C[C@H]2C)cc1,97.0,–,–,–,·
COc1ccc(/C=N/S(=O)(=O)c2ccc(C)cc2)cc1,·,–,–,–,–
CCOc1ccccc1N(C(C)=O)S(=O)(=O)c1ccc(Cl)cc1,·,–,–,–,–
C[C@@H]1CN([C@@H](C)CO)C(=O)c2cc(NC(=O)Cn3cnnn3)ccc2O[C@@H]1CN(C)C(=O)Nc1ccc(C(F)(F)F)cc1,–,–,–,–,·
CC(C)c1ccc(CNC(=O)C(=O)Nc2nccs2)cc1,·,–,–,43,–
O=C(CCc1ccccc1)NNC(=O)Nc1ccccc1,·,–,–,43.0,–
C[C@@H]1CCCCO[C@H](CN(C)C)[C@H](C)CN([C@H](C)CO)C(=O)c2cc(NC(=O)NC3CCCCC3)ccc2O1,–,–,·,·,–
S=C(Nc1ccc(Nc2ccccc2)cc1)N1CCN(c2ncccn2)CC1,–,–,–,43,–
O=C(Nc1ccc(N2CCN(C(=O)c3cccs3)CC2)cc1)c1cccnc1,·,–,–,43,–
OC(COC(c1ccccc1)c1ccccc1)CN1CCOCC1 (configuration not stated),71.6,·,–,–,–
COc1ccc(NC(=O)Nc2ccc3c(c2)[C@@H]2C[C@@H](CC(=O)N4CCCCC4)O[C@@H](CO)[C@@H]2O3)cc1,–,–,–,–,·
C=CCNc1nc2c(c(=O)n(C)c(=O)n2C)n1CC,–,–,–,–,–
N=C1/C(=C/c2cccn2Cc2ccc(Cl)cc2)C(=O)N=C2SC=CN12,·,·,·,·,63
CC(C)(C)C1CCc2c(sc3nc(SCC(=O)O)nc(N)c23)C1 (configuration not stated),–,–,–,–,–
C[C@@H]1CN([C@@H](C)CO)C(=O)c2cc(NC(=O)CCN3CCOCC3)ccc2O[C@H]1CN(C)Cc1ccc2c(c1)OCO2,–,–,–,–,–
CNC[C@@H]1OCCCC[C@@H](C)Oc2ccc(NC(=O)Nc3ccc4c(c3)OCO4)cc2C(=O)N([C@H](C)CO)C[C@H]1C,–,–,·,·,–
C/C(=N/NC(=O)CSc1nc2ccccc2n1C)c1ccncc1,–,–,–,43,–
C[C@H]1CN([C@@H](C)CO)C(=O)c2cc(NS(C)(=O)=O)ccc2O[C@@H]1CN(C)Cc1ccc(C(F)(F)F)cc1,–,–,–,–,–
COCc1cc(N2CCN(C(=O)OC(C)(C)C)C[C@@H]2C)ccc1N1C[C@@H](C)O[C@@H](C)C1,–,–,–,–,–
COc1ccccc1Nc1nc2ccc(C)cc2cc1C#N,·,·,·,·,–
COc1ccc(NC(=O)Nc2ccc3c(c2)C(=O)N(C)C[C@@H](OC)[C@H](C)CN[C@@H](C)CO3)cc1,–,–,·,·,–
SMILES,E-sel inducer,CFTR F508del cor,S100A4 inh HTS,FGF22 binding,HIV Env fusion
CO[C@H]1CN(C)C(=O)c2cc(NC(=O)C3CCOCC3)ccc2OC[C@H](C)N(Cc2nccs2)C[C@H]1C,–,–,–,–,74.3
COc1cc2c(cc1OC)C(C1C(=O)CC(C)(C)CC1=O)N(C(=O)CCl)CC2 (configuration not stated),·,–,–,–,–
Cc1ccc(S(=O)(=O)Oc2ccccc2)cc1,–,–,–,–,–
C[C@H]1CN([C@@H](C)CO)C(=O)c2cc(NC(=O)Cc3cn(C)c4ccccc34)ccc2O[C@H]1CN(C)C(=O)Nc1cccc2ccccc12,·,–,–,–,·
CCN1/C(=C\c2ccc3cc(C)ccc3[n+]2CC)Sc2cc(C)c(C)cc21,·,62,–,–,–
COc1ccc(Cl)cc1C(=O)NNC(=S)NC(=O)c1cc(-c2ccc(Cl)cc2)nc2ccccc12,·,·,·,·,94
C[C@@H]1CN([C@@H](C)CO)C(=O)c2cccc(NC(=O)c3ccncc3)c2O[C@H]1CN(C)C(=O)Nc1cccc2ccccc12,26,–,–,–,–
C[C@H]1CN([C@@H](C)CO)S(=O)(=O)c2ccc(/C=C/c3ccccc3)cc2O[C@H]1CN(C)C(=O)Nc1cc(F)ccc1F,–,–,–,1.8,–
CC(=O)Nc1ccc2nc(-c3ccncc3)[nH]c2c1,·,·,·,·,–
O=C(CCCc1ccccn1)c1ccc(-c2ccccc2)cc1,–,–,–,44,–
COc1ccc(NC(=O)N(C)C[C@H]2Oc3ccc(NC(=O)Cc4ccccc4)cc3C(=O)N([C@@H](C)CO)C[C@H]2C)cc1,–,–,–,–,–
CN(C)c1ccc2c(c1)[C@@H]1C[C@@H](CC(=O)NCc3ccc(Oc4ccccc4)cc3)O[C@H](CO)[C@@H]1O2,·,17.4,–,–,–
C[C@H](CO)N1C[C@H](C)[C@@H](CN(C)C(=O)CCCN(C)C)OCCCC[C@H](C)Oc2ccc(NC(=O)Nc3ccccc3)cc2C1=O,–,–,–,–,–
NS(=O)(=O)c1ccc(N2C(=O)C3CC=CCC3C2=O)cc1 (configuration not stated),·,–,–,43.9,–
Cc1cc(-c2ccccc2)n2ncc(-c3ccccc3)c2n1,·,·,–,–,–
CO[C@H]1CN(C)C(=O)c2cc(NC(C)=O)ccc2OC[C@H](C)N(C(=O)c2cccnc2)C[C@H]1C,–,–,–,–,–
C[C@H](CO)N1C[C@H](C)[C@H](CN(C)Cc2ccc(C(=O)O)cc2)Oc2c(NC(=O)Nc3ccccc3)cccc2C1=O,–,–,–,–,·
C[C@H](CO)N1C[C@H](C)[C@H](CN(C)C(=O)Cc2cccnc2)Oc2cc(C3=CCCCC3)ccc2S1(=O)=O,–,–,–,–,–
O=C(NC(=S)NCCN1CCOCC1)c1ccc(F)cc1,–,·,–,–,–
Cc1ccc(S(=O)(=O)Nc2ccc3c(c2)CC(=O)N([C@@H](C)CO)C[C@@H](C)[C@H](CN(C)C(=O)Nc2ccc(C(F)(F)F)cc2)O3)cc1,–,–,–,–,–
CCC(=O)N(C)C[C@@H]1Oc2ncc(-c3ccc(F)cc3)cc2C(=O)N([C@@H](C)CO)C[C@@H]1C,–,–,–,–,–
O=S(=O)(c1ccc(S(=O)(=O)N2CCOCC2)cc1)N1CCCC1,·,–,–,43,–
CN(C)S(=O)(=O)c1cccc(C(=O)OCC(=O)NCc2ccc3c(c2)OCO3)c1,·,–,–,42.9,–
